# Experimental data: ChEMBL document CHEMBL5058577, “EUbOPEN Chemogenomics Library 2 (Multiplex)” (2022)
# Test system: HEK-293T
# Test: Multiplex assay against HEK293T
# Assay type: toxicity, cell-based
# Conditions: human
# Procedure, shortened: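 On a CQ1 microscope at 37°C and 5% CO2, live cells were imaged after compound addition. They had been stained at seeding with Hoechst33342, BioTracker Green Microtubule Cytoskeleton Dye, MitoTracker Red and Annexin V Alexa Fluor 680. CellPathfinder machine-learning gating assigned cells to Hoechst high-intensity objects or normal cells, normal cells to healthy, pyknosed or fragmented nuclei, and pyknosed cells to mitotic or apoptotic. Tubulin, mitochondrial-mass and membrane-permeability phenotypes are per cents of healthy-nucleus cells.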
# [1] = 12 h, 1 µM, compound concentration 1 uM, replicate 1
# [2] = 12 h, 1 µM, compound concentration 1 uM, replicate 2
# [3] = 12 h, 10 µM, compound concentration 10 uM, replicate 1
# [4] = 12 h, 10 µM, compound concentration 10 uM, replicate 2
# [5] = 24 h, 1 µM, compound concentration 1 uM, replicate 1
# [6] = 24 h, 1 µM, compound concentration 1 uM, replicate 2
# [7] = 24 h, 10 µM, compound concentration 10 uM, replicate 1
# [8] = 24 h, 10 µM, compound concentration 10 uM, replicate 2
# [9] = 48 h, 1 µM, compound concentration 1 uM, replicate 1
# [10] = 48 h, 1 µM, compound concentration 1 uM, replicate 2
# [11] = 48 h, 10 µM, compound concentration 10 uM, replicate 1
# [12] = 48 h, 10 µM, compound concentration 10 uM, replicate 2
smiles,measurement,setting,value
Cc1ccc(OCC(O)C(C)NC(C)C)c2c1CCC2.Cl (stereo not given),Population Apoptotic (%),[1],34%
same,Population Fragmented Nuclei (%),[1],6%
same,Population Healthy Nuclei (%),[1],81%
same,Population Hoechst High Intensity Objects (%),[1],5%
same,Population Membrane Permeable-Phenotype (%),[1],0%
same,Population Mitochondria Different-Phenotype (%),[1],54%
same,Population Mitotic Cells (%),[1],65%
same,Population Normal (%),[1],94%
same,Population Pyknosed Nuclei (%),[1],12%
same,Population Tubulin-Different-Phenotype (%),[1],40%
same,Total Cell Count,[1],409
same,Population Apoptotic (%),[2],45%
same,Population Fragmented Nuclei (%),[2],5%
same,Population Healthy Nuclei (%),[2],84%
same,Population Mitochondria Different-Phenotype (%),[2],65%
same,Population Mitotic Cells (%),[2],54%
same,Population Pyknosed Nuclei (%),[2],10%
same,Population Tubulin-Different-Phenotype (%),[2],22%
same,Total Cell Count,[2],360
same,Population Apoptotic (%),[3],43%
same,Population Fragmented Nuclei (%),[3],7%
same,Population Healthy Nuclei (%),[3],67%
same,Population Hoechst High Intensity Objects (%),[3],3%
same,Population Membrane Permeable-Phenotype (%),[3],0%
same,Population Mitochondria Different-Phenotype (%),[3],66%
same,Population Mitotic Cells (%),[3],56%
same,Population Normal (%),[3],96%
same,Population Pyknosed Nuclei (%),[3],25%
same,Population Tubulin-Different-Phenotype (%),[3],61%
same,Total Cell Count,[3],247
same,Population Fragmented Nuclei (%),[4],9%
same,Population Healthy Nuclei (%),[4],76%
same,Population Hoechst High Intensity Objects (%),[4],18%
same,Population Mitochondria Different-Phenotype (%),[4],79%
same,Population Normal (%),[4],81%
same,Population Pyknosed Nuclei (%),[4],14%
same,Population Tubulin-Different-Phenotype (%),[4],59%
same,Total Cell Count,[4],323
same,Population Apoptotic (%),[5],35%
same,Population Fragmented Nuclei (%),[5],6%
same,Population Healthy Nuclei (%),[5],80%
same,Population Hoechst High Intensity Objects (%),[5],3%
same,Population Membrane Permeable-Phenotype (%),[5],0%
same,Population Mitochondria Different-Phenotype (%),[5],38%
same,Population Mitotic Cells (%),[5],64%
same,Population Normal (%),[5],96%
same,Population Pyknosed Nuclei (%),[5],12%
same,Population Tubulin-Different-Phenotype (%),[5],25%
same,Total Cell Count,[5],548
same,Population Apoptotic (%),[6],28%
same,Population Fragmented Nuclei (%),[6],7%
same,Population Healthy Nuclei (%),[6],83%
same,Population Hoechst High Intensity Objects (%),[6],4%
same,Population Mitochondria Different-Phenotype (%),[6],45%
same,Population Mitotic Cells (%),[6],71%
same,Population Normal (%),[6],95%
same,Population Pyknosed Nuclei (%),[6],9%
same,Population Tubulin-Different-Phenotype (%),[6],17%
same,Total Cell Count,[6],444
same,Population Apoptotic (%),[7],46%
same,Population Fragmented Nuclei (%),[7],11%
same,Population Healthy Nuclei (%),[7],71%
same,Population Hoechst High Intensity Objects (%),[7],5%
same,Population Membrane Permeable-Phenotype (%),[7],1%
same,Population Mitochondria Different-Phenotype (%),[7],53%
same,Population Mitotic Cells (%),[7],53%
same,Population Normal (%),[7],94%
same,Population Pyknosed Nuclei (%),[7],17%
same,Population Tubulin-Different-Phenotype (%),[7],47%
same,Total Cell Count,[7],334
same,Population Apoptotic (%),[8],50%
same,Population Fragmented Nuclei (%),[8],9%
same,Population Healthy Nuclei (%),[8],78%
same,Population Hoechst High Intensity Objects (%),[8],11%
same,Population Membrane Permeable-Phenotype (%),[8],0%
same,Population Mitochondria Different-Phenotype (%),[8],60%
same,Population Mitotic Cells (%),[8],50%
same,Population Normal (%),[8],88%
same,Population Pyknosed Nuclei (%),[8],11%
same,Total Cell Count,[8],399
same,Population Apoptotic (%),[9],24%
same,Population Fragmented Nuclei (%),[9],12%
same,Population Healthy Nuclei (%),[9],79%
same,Population Hoechst High Intensity Objects (%),[9],3%
same,Population Membrane Permeable-Phenotype (%),[9],0%
same,Population Mitochondria Different-Phenotype (%),[9],28%
same,Population Mitotic Cells (%),[9],75%
same,Population Normal (%),[9],96%
same,Population Pyknosed Nuclei (%),[9],8%
same,Population Tubulin-Different-Phenotype (%),[9],14%
same,Total Cell Count,[9],804
same,Population Apoptotic (%),[10],26%
same,Population Fragmented Nuclei (%),[10],11%
same,Population Healthy Nuclei (%),[10],81%
same,Population Hoechst High Intensity Objects (%),[10],1%
same,Population Mitochondria Different-Phenotype (%),[10],27%
same,Population Mitotic Cells (%),[10],73%
same,Population Normal (%),[10],98%
same,Population Pyknosed Nuclei (%),[10],7%
same,Total Cell Count,[10],660
same,Population Apoptotic (%),[11],40%
same,Population Fragmented Nuclei (%),[11],10%
same,Population Healthy Nuclei (%),[11],74%
same,Population Hoechst High Intensity Objects (%),[11],5%
same,Population Membrane Permeable-Phenotype (%),[11],0%
same,Population Mitochondria Different-Phenotype (%),[11],48%
same,Population Mitotic Cells (%),[11],59%
same,Population Normal (%),[11],94%
same,Population Pyknosed Nuclei (%),[11],14%
same,Population Tubulin-Different-Phenotype (%),[11],43%
same,Total Cell Count,[11],435
same,Population Apoptotic (%),[12],34%
same,Population Fragmented Nuclei (%),[12],11%
same,Population Healthy Nuclei (%),[12],80%
same,Population Membrane Permeable-Phenotype (%),[12],1%
same,Population Mitochondria Different-Phenotype (%),[12],39%
same,Population Mitotic Cells (%),[12],66%
same,Population Pyknosed Nuclei (%),[12],8%
same,Population Tubulin-Different-Phenotype (%),[12],41%
same,Total Cell Count,[12],611
